Target: Thymidine phosphorylase (Escherichia coli K-12, UniProt P07650)
Test: Inhibition of Escherichia coli thymidine phosphorylase
Conditions: not given; call rule not given here
Summary of the method: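 E. coli thymidine phosphorylase, 0.05 or 0.002 U, in potassium phosphate buffer pH 7.4, preincubated with test compound 10 min at 25 °C. A 290 nm pre-read was then taken, substrate added (1.5 mM stock), and absorbance at 290 nm read after 10, 20 and 30 min. Increasing compound concentrations were tested in triplicate. IC50 was calculated from the inhibition data.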

Thymidine phosphorylase, sequence (P07650 whole entry): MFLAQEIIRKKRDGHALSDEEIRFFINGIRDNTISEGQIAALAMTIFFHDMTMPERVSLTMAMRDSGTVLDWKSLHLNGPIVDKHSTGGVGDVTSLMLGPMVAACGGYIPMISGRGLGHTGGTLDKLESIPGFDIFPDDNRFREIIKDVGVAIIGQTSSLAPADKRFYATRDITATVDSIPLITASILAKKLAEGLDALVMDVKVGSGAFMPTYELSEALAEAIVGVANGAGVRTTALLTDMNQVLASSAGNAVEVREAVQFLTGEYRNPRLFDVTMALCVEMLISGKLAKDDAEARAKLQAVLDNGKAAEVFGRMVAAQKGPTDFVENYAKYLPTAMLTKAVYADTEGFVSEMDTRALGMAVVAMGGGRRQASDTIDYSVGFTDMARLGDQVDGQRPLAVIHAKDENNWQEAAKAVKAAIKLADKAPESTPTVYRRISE

Which IC50 does the source give for `O=c1c(/C=N/c2cccnc2)coc2ccccc12` here?
The IC50 was “Not Active”.

With `Cc1cccc(C)c1/N=C/c1coc2ccccc2c1=O` as the molecule, how does the IC50 read?
Its IC50 is “Not Active”.

Which IC50 does the source give for `CC(C)(C)NC(NC(C)(C)C)c1coc2ccccc2c1=O` here?
Its IC50 is “Not Active”.

With `O=c1c(/C=N/c2ccncc2)coc2ccccc12` as the molecule, how does the IC50 read?
Its IC50 is “Not Active”.

With `COc1cc([N+](=O)[O-])ccc1/N=C/c1coc2ccccc2c1=O` as the molecule, how does the IC50 read?
The IC50 was “Not Active”.

How did the IC50 turn out when `O=C(O)c1ccccc1/N=C/c1coc2ccccc2c1=O` was run?
The IC50 was “Not Active”.

For `Cc1ccc(/N=C/c2coc3ccccc3c2=O)cc1`, which IC50 is on record?
Its IC50 is “Not Active”.

With `COc1cccc(/N=C/c2coc3ccccc3c2=O)c1` as the molecule, how does the IC50 read?
Its IC50 is “Not Active”.

Same assay, conditions: read-out: IC50

For `O=c1c(/C=N/CC/N=C/c2coc3ccccc3c2=O)coc2ccccc12`, which IC50 is on record?
The IC50 was 150 µM.

For `COc1cc(/N=C/c2coc3ccccc3c2=O)ccc1C`, which IC50 is on record?
The IC50 was 19.8 µM.

How did the IC50 turn out when `O=c1c(/C=N/c2ccc(Cl)cc2Cl)coc2ccccc12` was run?
Its IC50 is 40.3 µM.

`CCC(=O)N/N=C/c1coc2ccccc2c1=O` was tested. Which IC50 did it give?
Its IC50 is 146 µM.

Which IC50 does the source give for `O=C(c1ccccc1)c1cc(Cl)ccc1/N=C/c1coc2ccccc2c1=O` here?
The IC50 was 75.9 µM.

`Cc1cccc([N+](=O)[O-])c1/N=C/c1coc2ccccc2c1=O` was tested. Which IC50 did it give?
The IC50 was 480 µM.

How did the IC50 turn out when `Cc1cccc(/N=C/c2coc3ccccc3c2=O)c1` was run?
The IC50 was 67.3 µM.

With `O=c1c(/C=N/c2ncccc2O)coc2ccccc12` as the molecule, how does the IC50 read?
The IC50 was 340 µM.

For `O=c1c(/C=N/C(CO)Cc2ccccc2)coc2ccccc12` (configuration not stated), which IC50 is on record?
Its IC50 is 473 µM.

— ChEMBL document CHEMBL1153453, “Schiff bases of 3-formylchromone as thymidine phosphorylase inhibitors” (Bioorg Med Chem, 2009)
